# Assay results from ChEMBL document CHEMBL1938268, “Synthesis, characterization and in vitro biological evaluation of some novel diarylsulfonylureas as potential cytotoxic and antimicrobial agents” (Bioorg Med Chem Lett, 2012).
# Tested on: not listed separately
# Test: Toxicity against Brine shrimp nauplii after 24 hrs
# Type: organism-based
# Conditions: artemia salina, in vivo; read-out: ED50
# Outline: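 Artemia salina nauplii hatched 38 h in sterile brine (sea salt 38 g/L, pH 8.5) under aeration; 10 nauplii per vial exposed to graded compound concentrations in 5 mL final volume, 37 °C, 24 h under incandescent light. Survivors counted; percent lethality versus vehicle-treated controls; ED50 from probit analysis; podophyllotoxin positive control.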
row,SMILES,LC50 at 24 h
1,Cc1ccc(S(=O)(=O)NC(=O)Nc2ccccc2C(=O)/C=C/c2cccc(O)c2)cc1,39.3 µg/mL
2,Cc1ccc(S(=O)(=O)NC(=O)Nc2ccccc2C(=O)/C=C/c2cccc(F)c2)cc1,4.13 µg/mL
3,Cc1ccc(S(=O)(=O)NC(=O)Nc2ccccc2C(=O)/C=C/c2ccccc2)cc1,25 µg/mL
4,COc1cc([C@@H]2c3cc4c(cc3[C@H](O)[C@H]3COC(=O)[C@H]23)OCO4)cc(OC)c1OC [PODOFILOX],3.61 µg/mL
5,Cc1ccc(S(=O)(=O)NC(=O)Nc2ccccc2C(=O)/C=C/c2ccc(N(C)C)cc2)cc1,38.1 µg/mL

# Tested on: Bacillus subtilis
# Test: Antibacterial activity against Bacillus subtilis NCIM 2063 after 24 hrs by agar well diffusion assay
# Type: functional
# Conditions: NCIM 2063, 24 h
# Outline: (§1)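 Agar well diffusion per NCCLS; NCIM standard strains. Nutrient agar seeded with 0.1 mL bacterial suspension in sterile 0.85% saline at 10⁵ CFU/mL. Plates in triplicate, 37 0.5 °C, 24 h. MIC taken as lowest concentration giving complete growth inhibition.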
row,SMILES,MIC
1,Cc1ccc(S(=O)(=O)NC(=O)Nc2ccccc2C(=O)/C=C/c2cccc(O)c2)cc1,512 µg/mL
2,Cc1ccc(S(=O)(=O)NC(=O)Nc2ccccc2C(=O)/C=C/c2cccc(F)c2)cc1,16 µg/mL
3,Cc1ccc(S(=O)(=O)NC(=O)Nc2ccccc2C(=O)/C=C/c2ccccc2)cc1,512 µg/mL
4,Cc1ccc(S(=O)(=O)NC(=O)Nc2ccccc2C(=O)/C=C/c2ccc(N(C)C)cc2)cc1,64 µg/mL

# Tested on: Staphylococcus aureus
# Test: Antibacterial activity against Staphylococcus aureus NCIM 2079 after 24 hrs by agar well diffusion assay
# Type: functional
# Conditions: NCIM 2079, 24 h
# Outline: as §1
row,SMILES,MIC
1,Cc1ccc(S(=O)(=O)NC(=O)Nc2ccccc2C(=O)/C=C/c2cccc(O)c2)cc1,512 µg/mL
2,Cc1ccc(S(=O)(=O)NC(=O)Nc2ccccc2C(=O)/C=C/c2cccc(F)c2)cc1,16 µg/mL
3,Cc1ccc(S(=O)(=O)NC(=O)Nc2ccccc2C(=O)/C=C/c2ccccc2)cc1,512 µg/mL
4,Cc1ccc(S(=O)(=O)NC(=O)Nc2ccccc2C(=O)/C=C/c2ccc(N(C)C)cc2)cc1,64 µg/mL

# Tested on: Micrococcus luteus
# Test: Antibacterial activity against Micrococcus luteus NCIM 2155 after 24 hrs by agar well diffusion assay
# Type: functional
# Conditions: NCIM 2155, 24 h
# Outline: as §1
row,SMILES,MIC
1,Cc1ccc(S(=O)(=O)NC(=O)Nc2ccccc2C(=O)/C=C/c2cccc(O)c2)cc1,512 µg/mL
2,Cc1ccc(S(=O)(=O)NC(=O)Nc2ccccc2C(=O)/C=C/c2cccc(F)c2)cc1,64 µg/mL
3,Cc1ccc(S(=O)(=O)NC(=O)Nc2ccccc2C(=O)/C=C/c2ccccc2)cc1,512 µg/mL
4,Cc1ccc(S(=O)(=O)NC(=O)Nc2ccccc2C(=O)/C=C/c2ccc(N(C)C)cc2)cc1,128 µg/mL

# Tested on: Pseudomonas aeruginosa
# Test: Antibacterial activity against Pseudomonas aeruginosa NCIM 2036 after 24 hrs by agar well diffusion assay
# Type: functional
# Conditions: NCIM 2036, 24 h
# Outline: as §1
row,SMILES,MIC
1,Cc1ccc(S(=O)(=O)NC(=O)Nc2ccccc2C(=O)/C=C/c2cccc(O)c2)cc1,512 µg/mL
2,Cc1ccc(S(=O)(=O)NC(=O)Nc2ccccc2C(=O)/C=C/c2cccc(F)c2)cc1,16 µg/mL
3,Cc1ccc(S(=O)(=O)NC(=O)Nc2ccccc2C(=O)/C=C/c2ccccc2)cc1,512 µg/mL
4,Cc1ccc(S(=O)(=O)NC(=O)Nc2ccccc2C(=O)/C=C/c2ccc(N(C)C)cc2)cc1,64 µg/mL

# Tested on: Klebsiella pneumoniae
# Test: Antibacterial activity against Klebsiella pneumoniae NCIM 5082 after 24 hrs by agar well diffusion assay
# Type: functional
# Conditions: NCIM 5082, 24 h
# Outline: as §1
row,SMILES,MIC
1,Cc1ccc(S(=O)(=O)NC(=O)Nc2ccccc2C(=O)/C=C/c2cccc(O)c2)cc1,512 µg/mL
2,Cc1ccc(S(=O)(=O)NC(=O)Nc2ccccc2C(=O)/C=C/c2cccc(F)c2)cc1,64 µg/mL
3,Cc1ccc(S(=O)(=O)NC(=O)Nc2ccccc2C(=O)/C=C/c2ccccc2)cc1,512 µg/mL
4,Cc1ccc(S(=O)(=O)NC(=O)Nc2ccccc2C(=O)/C=C/c2ccc(N(C)C)cc2)cc1,128 µg/mL

# Tested on: Escherichia coli
# Test: Antibacterial activity against Escherichia coli NCIM 2065 after 24 hrs by agar well diffusion assay
# Type: functional
# Conditions: NCIM 2065, 24 h
# Outline: as §1
row,SMILES,MIC
1,Cc1ccc(S(=O)(=O)NC(=O)Nc2ccccc2C(=O)/C=C/c2cccc(O)c2)cc1,512 µg/mL
2,Cc1ccc(S(=O)(=O)NC(=O)Nc2ccccc2C(=O)/C=C/c2cccc(F)c2)cc1,16 µg/mL
3,Cc1ccc(S(=O)(=O)NC(=O)Nc2ccccc2C(=O)/C=C/c2ccccc2)cc1,512 µg/mL
4,Cc1ccc(S(=O)(=O)NC(=O)Nc2ccccc2C(=O)/C=C/c2ccc(N(C)C)cc2)cc1,64 µg/mL

# Tested on: Proteus vulgaris
# Test: Antibacterial activity against Proteus vulgaris NCIM 2813 after 24 hrs by agar well diffusion assay
# Type: functional
# Conditions: NCIM 2813, 24 h
# Outline: as §1
row,SMILES,MIC
1,Cc1ccc(S(=O)(=O)NC(=O)Nc2ccccc2C(=O)/C=C/c2cccc(O)c2)cc1,512 µg/mL
2,Cc1ccc(S(=O)(=O)NC(=O)Nc2ccccc2C(=O)/C=C/c2cccc(F)c2)cc1,64 µg/mL
3,Cc1ccc(S(=O)(=O)NC(=O)Nc2ccccc2C(=O)/C=C/c2ccccc2)cc1,512 µg/mL
4,Cc1ccc(S(=O)(=O)NC(=O)Nc2ccccc2C(=O)/C=C/c2ccc(N(C)C)cc2)cc1,128 µg/mL

# Tested on: Candida albicans
# Test: Antifungal activity against Candida albicans NCIM 3102 after 48 hrs by agar well diffusion assay
# Type: functional
# Conditions: NCIM 3102, 48 h
# Outline: (§2)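 Fungal spore suspensions in sterile distilled water set to final 10⁶ CFU/mL; 0.1 mL spread on Potato-Dextrose-Agar. NCCLS agar well diffusion with NCIM standard strains: 6 mm wells given 0.1 mL compound diluted in 1% DMSO, final 16 to 512 µg/mL. Triplicate plates held 48 h at 28 0.2 °C. MIC is lowest concentration fully inhibiting growth.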
row,SMILES,MIC
1,Cc1ccc(S(=O)(=O)NC(=O)Nc2ccccc2C(=O)/C=C/c2cccc(O)c2)cc1,512 µg/mL
2,Cc1ccc(S(=O)(=O)NC(=O)Nc2ccccc2C(=O)/C=C/c2cccc(F)c2)cc1,64 µg/mL
3,Cc1ccc(S(=O)(=O)NC(=O)Nc2ccccc2C(=O)/C=C/c2ccccc2)cc1,512 µg/mL
4,Cc1ccc(S(=O)(=O)NC(=O)Nc2ccccc2C(=O)/C=C/c2ccc(N(C)C)cc2)cc1,128 µg/mL

# Tested on: Aspergillus niger
# Test: Antifungal activity against Aspergillus niger NCIM 548 after 48 hrs by agar well diffusion assay
# Type: functional
# Conditions: NCIM 548, 48 h
# Outline: as §2
row,SMILES,MIC
1,Cc1ccc(S(=O)(=O)NC(=O)Nc2ccccc2C(=O)/C=C/c2cccc(O)c2)cc1,512 µg/mL
2,Cc1ccc(S(=O)(=O)NC(=O)Nc2ccccc2C(=O)/C=C/c2cccc(F)c2)cc1,64 µg/mL
3,Cc1ccc(S(=O)(=O)NC(=O)Nc2ccccc2C(=O)/C=C/c2ccccc2)cc1,512 µg/mL
4,Cc1ccc(S(=O)(=O)NC(=O)Nc2ccccc2C(=O)/C=C/c2ccc(N(C)C)cc2)cc1,256 µg/mL

# Tested on: Aspergillus oryzae
# Test: Antifungal activity against Aspergillus oryzae NCIM 643 after 48 hrs by agar well diffusion assay
# Type: functional
# Conditions: NCIM 643, 48 h
# Outline: as §2
row,SMILES,MIC
1,Cc1ccc(S(=O)(=O)NC(=O)Nc2ccccc2C(=O)/C=C/c2cccc(O)c2)cc1,512 µg/mL
2,Cc1ccc(S(=O)(=O)NC(=O)Nc2ccccc2C(=O)/C=C/c2cccc(F)c2)cc1,64 µg/mL
3,Cc1ccc(S(=O)(=O)NC(=O)Nc2ccccc2C(=O)/C=C/c2ccccc2)cc1,512 µg/mL
4,Cc1ccc(S(=O)(=O)NC(=O)Nc2ccccc2C(=O)/C=C/c2ccc(N(C)C)cc2)cc1,256 µg/mL

# Tested on: Penicillium chrysogenum
# Test: Antifungal activity against Penicillium chrysogenum NCIM 738 after 48 hrs by agar well diffusion assay
# Type: functional
# Conditions: NCIM 738, 48 h
# Outline: as §2
row,SMILES,MIC
1,Cc1ccc(S(=O)(=O)NC(=O)Nc2ccccc2C(=O)/C=C/c2cccc(O)c2)cc1,512 µg/mL
2,Cc1ccc(S(=O)(=O)NC(=O)Nc2ccccc2C(=O)/C=C/c2cccc(F)c2)cc1,64 µg/mL
3,Cc1ccc(S(=O)(=O)NC(=O)Nc2ccccc2C(=O)/C=C/c2ccccc2)cc1,512 µg/mL
4,Cc1ccc(S(=O)(=O)NC(=O)Nc2ccccc2C(=O)/C=C/c2ccc(N(C)C)cc2)cc1,256 µg/mL

# Tested on: Bacillus pumilus
# Test: Antibacterial activity against Bacillus pumilus NCIM 2327 after 24 hrs by agar well diffusion assay
# Conditions: NCIM 2327, 24 h
row,SMILES,MIC
1,Cc1ccc(S(=O)(=O)NC(=O)Nc2ccccc2C(=O)/C=C/c2cccc(O)c2)cc1,512 µg/mL
2,Cc1ccc(S(=O)(=O)NC(=O)Nc2ccccc2C(=O)/C=C/c2cccc(F)c2)cc1,16 µg/mL
3,Cc1ccc(S(=O)(=O)NC(=O)Nc2ccccc2C(=O)/C=C/c2ccccc2)cc1,512 µg/mL
4,Cc1ccc(S(=O)(=O)NC(=O)Nc2ccccc2C(=O)/C=C/c2ccc(N(C)C)cc2)cc1,64 µg/mL
